# Assay results of several laboratories.
# Each line is one published result; the experiments were not run side by side.
# Target: Mitogen-activated protein kinase kinase kinase kinase 1 (MAP4K1, Homo sapiens, UniProt Q92918)
SMILES,assay,setting,quantity,value
Cc1sc(C(=O)NC2COC2)cc1-n1cc(NC(=O)Nc2c(F)cccc2Cl)cn1,"enzyme activity, inhibitor",10 µM,remaining activity,99.2%
CC/C(=N\NC(=O)NCc1cccc(O)c1)c1ccc(O)c(C)c1O,"enzyme activity, inhibitor",0.1 µM,inhibition,17.1%
CC(=O)N1CCC(c2ccc(C(=O)NC(=N)N)cc2C(F)(F)F)CC1,"cell-free assay, competition with immobilised ligand",1 µM,remaining binding,100%
COc1cc(Cl)c(C(=O)N[C@@H](CN[C@H]2CC[C@@H](N)CC2)Cc2ccc(C#N)cc2)cc1-c1ccc(CN[C@H](C)c2ccc(C)cc2)o1,"enzyme activity, inhibitor",1 µM,remaining activity,96%
O=C(Nc1cnn(-c2csc(C(=O)NC3COC3)c2)c1)Nc1ccccc1Cl,"enzyme activity, inhibitor",5 µM,remaining activity,132%
CC(C)(O)[C@H]1CC[C@H](Nc2ccc3ncc(-c4cccc(C(F)(F)F)c4)n3n2)CC1,"enzyme activity, inhibitor",1 µM,remaining activity,79.6%
CN1CC(Oc2cnc(C#N)cc2-c2ccn3nc(NC(=O)C4CC4)cc3c2)C1,"enzyme activity, inhibitor",1 µM,inhibition,4%
COc1cc2nccc(Oc3ccc(NC(=O)c4c5n(n(-c6ccc(F)cc6)c4=O)CCCC5)cc3)c2cc1OC,"enzyme activity, inhibitor",0.1 µM,inhibition,11%
Cc1ccc(C(=O)Nc2ccc(CN3CCN(C)CC3)c(C(F)(F)F)c2)cc1C#Cc1cnc2cccnn12,"enzyme activity, inhibitor",23.5 nM,remaining activity,8.5%
Nc1ncnc2occ(-c3ccc(NC(=O)Nc4cc(C(F)(F)F)ccc4F)cc3)c12,"cell-free assay, inhibitor",20 µM,remaining signal,0.7%
Cc1ccc(C(=O)NCc2ccsc2)cc1C#Cc1cn(C(C)C)c2ncnc(N)c12,"enzyme activity, inhibitor",1 µM,activity vs control,85%
CCS(=O)(=O)c1cc2cc(C[C@](O)(CC(C)(C)c3ccc(F)cc3C(N)=O)C(F)(F)F)[nH]c2cn1,"cell-free assay, competition with immobilised ligand",1 µM,remaining binding,100%
